In the RNAGym collection of RNA variant scans (doi:10.1126/science.aae0568):
Variants at the floor of the assay were thinned out.

B1: tRNA (parent)
chain: GUUCCGUUGGCGUAAUGGUAACGCGUCUCCCUCCUAAGGAGAAGACUGCGGGUUCGAGUCCCGUACGGAACG

Variants of: B1
Experiment: yeast fitness relative to wild type (ratio to wild type); higher = fitter; tRNA-Arg(CCU), competitive growth, 37 C, YPD
Method in brief: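 For this measurement, the tRNA-Arg(CCU) gene was varied by chemical synthesis at a 3% per-site mutation rate across 69 sites, and each variant was placed at the native genomic locus in Saccharomyces cerevisiae. The pooled strains went through a 24-hour competition in YPD at 37°C in six parallel replicates, with amplicons from start and end populations read by 100-nucleotide paired-end sequencing. Darwinian fitness relative to wild type followed from the change in each genotype's frequency. Genotypes needed ≥ 100 starting reads, and estimates < 0.5 were set to 0.5.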
GUUCCGUUGCCGUAAUGGUAACGCGUCUCCCUCCUAAGGAGAAGACUGGGGGGUCGAGUCCCGUACGGAACG gave a yeast fitness of 0.551. Variant GUUCCGUUGCCGUAAUGGUAACGCGUCUCCCUCCUAAGGAGAUGACUGCGGGUUCGAGUCCCCUAAGGAACG has a yeast fitness of no more than 0.5. GUUCCGUUGCCGUAAUGGUAACGCGUCUCCCUCCUAAGGAGAAGACUGCGGGUUCGAGUCCUGUACGGAACG gave a yeast fitness of 0.646. In the case of GUUCCGUUGCCGUAAUGGUAACGCGUCUCCCUCCUAAGGAGAAGGCUGCGGGUUCGAGUCCCGUACGGAACG, the yeast fitness is reported as 0.716. Work on GUUCCGUUGCCGUAAUGGUAACGCGUUUCUCUCCUAAGGAGAAGACUGCGGGAUCGAGUCCCGUACGGCACG yielded a yeast fitness of no more than 0.5. GUUCCGUUGCCGUAAUGGUAACGCGUCUCCCUCCUAAGGAGAAGACUGCGGGUUUGAGUCCCGUACGGAACG showed a yeast fitness of no more than 0.5. Variant GUUCCGUUGCCAUAAUGGUAAAGGGUCUCCCUCCUAAGGAGAAGACUGCGGGAUCGAGUCCCGUACGGAACG has a yeast fitness of no more than 0.5. Work on GUUCCGUUGCCGUAAUGGUAACGCGUCUCCGUCCUAAGGAGAAGACUGCGGGUUCGAGUCCCGUACGGAUCG yielded a yeast fitness of 0.569. GUUCCGUUGCAGUAAUGGUAACGCGUCUCCUUCCUUAGGAGAAGACUGCGGGUUCCUGUCCCGUACGGAACG showed a yeast fitness of 0.606. Work on GUUCCGUUGCCGUAAUGGUAACGAGUCUCCCUCCUAAGGAGAAGACUGCGGGUUCGAGUCUCGUACGGAACG yielded a yeast fitness of no more than 0.5. Variant GUUCCGUUGCCGUAAUGGUAACGUGUCUCCCUCUUUAGGAGAAGAAUGCGGGUUCGAGUCCCGUACGGAACG has a yeast fitness of 0.505. For GUUCCGUUGCCGUAAUGGUAACGCGUCUCCCUCCUAAGAAGAAGACUGCGGGUUCGAGUCCCGUACGGAACG, the yeast fitness was 0.563. GUUCCGUUGCCGUAAUAGUUACGCGUCUCCCUCCUAAGGAGAAGACUGCGGGUUCGAGUCCCGUACGGAACG gave a yeast fitness of no more than 0.5. GUUCCGUUGCCGUAAUGCUAACGCGUCUCCCUCCUAAGGAGAAGCCUGCGGGUUCGAGUCCCGUACGGAACG gave a yeast fitness of no more than 0.5. Variant GUUCCGUUGCCGUAAUGGUAACGCGUAUCCCUCCUAAGGAGUAGAGUGCGGGUUCGAGUCCCGUACGGAACG has a yeast fitness of no more than 0.5. In the case of GUUCCGUUGCCGUAAUGGUAAUGCGUCUCCCUCCUAAGGAGAAGACUGCGGGUUCGAGUCCCGUACGGAACG, the yeast fitness is reported as 0.803. GUUCCGUUGCCGUAAUGGUAAAGCGUCUCCCUCCUAAGGAGAAGACUGCGGGUUCGAGUCCCGUACGGAACG gave a yeast fitness of 0.705. GUUCCGUUGCCGUAAUGGUAACGCGUCUCCCUCAUAAGGAGAAGACUGCGGGAGCGAGUCCCGUACGGAACG showed a yeast fitness of no more than 0.5. Work on GUUCCGUUGCCGUAAUGGUAAAGGGUCUCCCUCCUAAGGAGAAGACUGCCGGUUCGAGUCCCGUCCGGAACG yielded a yeast fitness of no more than 0.5. GUUCCGUUGCCGUAAUGAUAACGCGUCUCGCUCCUAAGGAGAAAACUACGGGUUCGAAUCCCGUACGGAACG gave a yeast fitness of no more than 0.5. GUUCCGUUGCCGUAAUGGUAAAGGGUUUCCCUCCUAAGGAGAAGACUGCGGGAUCGAGUCCCGUACGGAACG showed a yeast fitness of 0.543. In the case of GUUCCGUUGCCGUAAUGGUAAAGGGUCUCCCUCCUAAGGAGAAGACUGCGGGAUCGAGUCCCGUACAGAACG, the yeast fitness is reported as no more than 0.5. Work on GUUCCGUUGCCGUAAUGGUAACGCGUCUCCCUACUAAGGAGAAGACUGCGGGUUCGAGUCCCGUACGGAACG yielded a yeast fitness of 0.506. With GUUCCGUUGCCGUAAUGGUAACGCGUCUCCCUGCUAAGGAGAAGACUGCGGGUUCGAGUCCCGUACGGAACG the yeast fitness was 0.558. For GUUCCGUUGCCGUAAUGGUAACCCGUCUCCCUCCUAAGGAGGAGACUGCAGGUUCGCGUCCCGUACAGAACG, the yeast fitness was no more than 0.5. Work on GUUCCGUUGCCGUAAUGGUAACGCGUCUUCCUCUUAAAGAGAACACUGCGGGUUCGAGUCCCGUACGGAACG yielded a yeast fitness of no more than 0.5. Work on GUUCCGUUGCCGUAAUGGUAACGCGUCUCCCUCCUAAGGAGAAGACUGCGGGUUGGAGUCCCGUACGGCACG yielded a yeast fitness of no more than 0.5. In the case of GUUCCGUUGCCGUAAUGGUAACGCCCCUCCCUCCUAAGGAGAAGACUGCGGGUUCGAGUCCCGUACGGAACG, the yeast fitness is reported as 0.526. With GUUCCGUUGCCGUAAUGGUAACGCGUCUCCCUCCUAAGGAGACGACCGCGGGUUUGAGUCCCGUACGGCACG the yeast fitness was no more than 0.5. GUUCCGUUGCCGUAAUGGUAACGCGUCUCCCUCCUAAGGAGAAGCAUGCGGGUUCGAGUCCCGUAUGGAACG showed a yeast fitness of 0.643. Variant GUUCCGUUGCCGUAAUGGUAACGCGUCUCCCUCCUAAGGAGAAGAUUGCGGGUUCGAGUCCUGUACGGAACG has a yeast fitness of no more than 0.5. For GUUCCGUUGCCAUAAUGGUAACGCGUCUCCCUCCUGAGGAGAAGAAAGCGGGUUCGAGUCCCGUACGGAACG, the yeast fitness was no more than 0.5. With GUUCCGUUGCCGUAAUGGUAACGCGUCUCCCUCCUAAGGAGUAGAGUGCGGGUUCGAGUCCCGUACGGAACG the yeast fitness was no more than 0.5. With GUUCCGUUGCCGUAAUGGUAACGCGUCUCCCUCCUAAGGAGACGACUGUGGGUUCGAGUCCCGUACGGUACG the yeast fitness was no more than 0.5. Variant GUUCCGUUGCCGUAAUGGUAACGCGUCUCCAUCCUAAGGAGAAGACUGCGGGUUCAAGUCCCGUGAGCAACG has a yeast fitness of no more than 0.5. GUUCCGUUGCCAUAAUGGUAACGCGUCUCCCUACGAAGGAGAAGACAGCGGGUUAGAGUCUCGUACGGAACG showed a yeast fitness of no more than 0.5. For GUUCCGUUGCCGUAAUGGUAACGCCUCUCCCUCCUAAGGAGAAGACUGCGGGUUAGAGUCCCGUACGGAACG, the yeast fitness was 0.545.
